This is a sample that favours compounds with a hit; in the whole collection about 4.8% have one here.
Efflux pump mplx – blocks antifungal efflux pumps in multiplex yeast assay | inhibition, % at 10 µM | S. cerevisiae Candida pump triplex, Nile Red efflux | 0.44% of 330,000 active;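 active = plate passing quality check with inhibition over a set limit, or well fluorescence over plate mean plus 4 SD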;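 note: Nile Red retained in pooled yeast measured as flow cytometry median fluorescence; higher means more Nile Red kept so more efflux inhibition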
Mot1-301 SUMO – blocks SUMOylation pathway, rescuing yeast Mot1-301 growth | growth rescue, % at 18.8 µM | S. cerevisiae Mot1-301 growth rescue, ATP luminescence, 38.5C; percent above DMSO median, 100 means doubled | 1% of 320,000 active;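 active = every valid replicate shows activation above 250% relative to neutral control wells; inactive = the rest, any valid replicate at or below 250%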
Beta apoptosis – blocks beta cell apoptosis | 0.8% of 300,000 active | INS-1E cytokine-induced death, ATP luminescence, 48 h; percent of positive-control rescue, neutral wells zero | protection from apoptosis, % (no concentration beside the values);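 active = Every replicate reaches about 75%, or at least half do and their mean reaches it too, limit read from the data; inconclusive = At least half of replicates reach the limit but their mean does not; inactive = Under half of replicates reach the limit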;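 note: higher means more ATP so stronger rescue from cytokine killing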
CSC inhib – cancer stem cell inhibition; inhibition, % at 7.5 µM; 1.1% of 300,000 active; cancer stem cell-like cells viability, luminescence; in the data active = inhibition above about 75%; inconclusive = no clear call, values can overlap the other calls; tested in HMLE shEcad cells
WT yeast gro inh – growth inhibition of WT yeast, mitochondrial fusion screen; 2.1% of 190,000 active; AID 1362; mitochondrial fusion phenotypic screen, WT strain; inhibition, % at 10 µM; in the data active = inhibition above about 58%; tested in S. cerevisiae
T cruzi repl – T. cruzi replication inhibition. T. cruzi beta-gal in NIH3T3, luminescence, 90 h. inhibition, % (concentration not given with the values). 1.4% of 300,000 active. AID 1885;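 active = mean inhibition across valid replicates above about 55%, limit read from the data; inconclusive = mean below that limit but half or more replicates reach it; inactive = mean below it, under half of replicates reach it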;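 note: signal also drops with host cell toxicity which is not excluded here; higher percent means less beta-gal luminescence so fewer parasites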
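compound dosing = single 50 nL compound addition per well in DMSO | material = NIH/3T3 host cells with β-galactosidase reporter T. cruzi | input = 5,000 host fibroblasts per well | timing = ≥90 h infection period, 3 h prior cell attachment | read-out basis = percent inhibition of parasite-derived β-gal signal | detection = GalScreen β-gal luminescence, detergent lysis, 60 min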
Large screens that a line does not name were inactive.

Cc1ccc(C(=O)Nc2ccc(C)c(S(=O)(=O)Nc3ccccc3Cl)c2)s1	WT yeast gro inh 70
O=[N+]([O-])c1cc(CN2CCCC2)ccc1Sc1ccc(Cl)cc1	T cruzi repl 62.4
CC1=CC(C)(C)N(S(=O)(=O)c2ccc(F)cc2)c2ccccc21	none (no result: CSC inhib)
CCn1c(=O)c2cc(C(=O)Nc3ccc(OC)cc3OC)sc2c2ccccc21	Mot1-301 SUMO active (no result: WT yeast gro inh)
O=C(Cc1ccc(F)cc1)NC1CCS(=O)(=O)C1 (stereo not given)	none (no result: WT yeast gro inh)
OC(CNCc1ccco1)COc1ccccc1 (stereo not given)	none (no result: Efflux pump mplx, Mot1-301 SUMO, Beta apoptosis, CSC inhib)
COc1ccc(C(=O)NC(=S)NC(C)(C)C)cc1Br	none (no result: CSC inhib)
Cc1ccccc1NC(=S)NCCSc1ccc(Cl)cc1	WT yeast gro inh 79.7
Cc1ccc(CN2CCNC(=O)C2CC(=O)NC2CCCCCC2)o1 (stereo not given)	Mot1-301 SUMO 347
O=C(O)c1ccccc1NC(=O)C(c1ccccc1)c1ccccc1	none (no result: Beta apoptosis, WT yeast gro inh)
CCOC(=O)c1c(-c2ccc(F)cc2)csc1NC(=O)c1c(-c2ccccc2)noc1C	Mot1-301 SUMO 719.4
COc1ccc(-c2noc(N3CCC(C(=O)N(C)c4ccccc4)CC3)n2)cc1	none (no result: WT yeast gro inh)
CC(=O)Nc1cccc(NC(=O)CCN2C(=O)c3ccccc3S2(=O)=O)c1	none (no result: WT yeast gro inh)
CC(C)(C)CC(=O)NCCc1csc(-c2ccccc2)n1	T cruzi repl 61 (no result: WT yeast gro inh)
O=C(Nc1cccc(Cl)c1)Nc1sccc1-c1nc2ccccc2s1	CSC inhib 76.0 (no result: WT yeast gro inh)
N#Cc1ccccc1NC(=O)c1ccccc1OCC(=O)Nc1ccc2c(c1)oc1ccccc12	T cruzi repl 61 (no result: WT yeast gro inh)
Cc1ccc(S(=O)(=O)N2c3ccccc3CC2C)cc1 (stereo not given)	none
C=CCc1ccc(OCCCCCN2CCOCC2)c(OC)c1	Mot1-301 SUMO 276
CCCOC(=O)CSC1=C(C#N)C(c2ccccc2OC)C(C#N)C(=O)N1 (stereo not given)	none
Cc1ccccc1CSc1nnc(-c2ccncc2)o1	none
CC(c1cccs1)N(Cc1ccco1)C(=S)Nc1ccc(F)c(Cl)c1 (stereo not given)	WT yeast gro inh 78
CCOc1ccc(S(=O)(=O)N2CCC(C(=O)NCCc3ccc(OC)c(OC)c3)CC2)cc1	none (no result: WT yeast gro inh)
COc1cc(/C=C2\SC(=S)N(Nc3ccccc3)C2=O)ccc1O	WT yeast gro inh 86 (no result: CSC inhib)
Cc1ccccc1NC(=S)NCc1ccc2[nH]c3c(c2c1)CCCC3	WT yeast gro inh 78.7 (no result: Beta apoptosis)
COc1ccc(C2c3ccc4ccccc4c3Oc3ncn(CCO)c(=N)c32)cc1 (stereo not given)	none (no result: WT yeast gro inh)
COC(=O)c1[nH]c2ccc(F)cc2c1NS(=O)(=O)c1ccc(OC)cc1	Mot1-301 SUMO 347.7
Cc1ccccc1OCC(O)Cn1c(=N)n(Cc2ccccc2)c2ccccc21 (stereo not given)	CSC inhib inconclusive, T cruzi repl 54.7 (no result: WT yeast gro inh)
CCCCNC(=O)C1(NC(=O)Nc2ccc(C)cc2)CCCCC1	none
CC(=O)c1cccc(S(=O)(=O)N2CCC(C(=O)N(C)Cc3ccc(Cl)s3)CC2)c1	none (no result: CSC inhib, WT yeast gro inh, T cruzi repl)
O=C(COc1ccccc1[N+](=O)[O-])Nc1ccc(N2CCN(C(=O)c3cccs3)CC2)cc1	none
CCOC(=O)c1c(NC(=O)CN2CCN(C(=O)c3ccco3)CC2)sc2c1CCCC2	WT yeast gro inh 65.6
Cc1ccc(Oc2nc(CN3CCOCC3)nc3sc4c(c23)CCC(C)C4)cc1 (stereo not given)	WT yeast gro inh 63
CC(C)(C)c1ccc(OCc2nc(-c3ccccn3)no2)c(Br)c1	WT yeast gro inh 79.6
COc1ccc(-c2noc(CCC(=O)NCCc3cccc(C)c3)n2)cc1	none
O=C(COc1ccc(Cl)cc1Cl)NNC(=S)Nc1ccc(F)cc1	WT yeast gro inh 61.7
COc1ccc(N=C2S/C(=C\c3ccc(OCC(=O)O)cc3)C(=O)N2CCc2c[nH]c3ccccc23)cc1	none (no result: Efflux pump mplx, Mot1-301 SUMO, Beta apoptosis, CSC inhib)
Cc1ccccc1NC(=O)Cc1nc(-c2ccc3ccccc3c2)cs1	none
O=C(OCC(=O)N1CCN(C(=O)c2ccco2)CC1)c1cn(-c2ccccc2)nc1-c1ccccc1	WT yeast gro inh 80.2
COc1ccc(Cl)cc1/C=C/c1ccc2cccc(O)c2n1	none (no result: WT yeast gro inh)
CCCCNC(=O)CSc1nc2cc(OC)c(OC)cc2c(=O)n1Cc1ccc(OC)cc1	none
C=CCNC(=S)N/N=C(\C)c1ccccn1	Beta apoptosis 93, CSC inhib 114
Cc1nc(-c2ccccc2)sc1C(=O)/C=C/c1ccc(Cl)cc1	CSC inhib 94.1
CCSc1ccc2c(c1)N(CCCN1CCN(C)CC1)c1ccccc1S2	CSC inhib 77.5 (no result: WT yeast gro inh, T cruzi repl)
Cc1cccc(C)c1OC1(c2ccccc2)OC(=O)c2ccccc21 (stereo not given)	none
CN(C)CCCN1c2ccccc2Sc2ccc(C(F)(F)F)cc21	WT yeast gro inh 95.3
C/C(=N/NC(=O)CN(c1ccccc1)S(=O)(=O)c1ccccc1)c1ccccc1O	Beta apoptosis 109 (no result: WT yeast gro inh)
O=C(C1=C[C@@H](c2csc3ccccc23)C[C@@H](OCc2ccc(CO)cc2)O1)N1CCN(Cc2ccccc2)CC1	WT yeast gro inh 94, T cruzi repl 68 (no result: Beta apoptosis)
Cc1c(C(=O)NNC(=O)c2cccnc2)cccc1[N+](=O)[O-]	none (no result: WT yeast gro inh, T cruzi repl)
O=C(Cn1ncn2c(cc3sccc32)c1=O)NC1CCCC1	none (no result: WT yeast gro inh)
CCOc1ccc(CCNC(=O)CS(=O)Cc2nc(-c3ccc(OC)cc3)oc2C)cc1OCC (stereo not given)	none (no result: WT yeast gro inh)
Cc1cccc(C(C)C)c1NC(=O)C(C)OC(=O)Cn1cnc2c1c(=O)n(C)c(=O)n2C (stereo not given)	none (no result: WT yeast gro inh)
Nc1c(C(=O)NCCc2ccc(Cl)cc2)sc2ccc(S(=O)(=O)N3CCCCC3)cc12	T cruzi repl 59
COc1cc(NC(=O)COC(=O)CCCC2=NS(=O)(=O)c3ccccc3N2)cc(OC)c1	Mot1-301 SUMO 332.7 (no result: WT yeast gro inh)
CC(=O)Nc1cccc(C(=O)/C=C/c2ccc(F)cc2)c1	none
CCOc1ccc(CNc2ccc(S(N)(=O)=O)cc2)cc1	none
COC(=O)CCCC(=O)Nc1c(F)c(F)c(F)c(F)c1F	none
CC1Cc2cc(S(=O)(=O)N3CCN(c4ccccc4F)CC3)ccc2N1C(=O)C1CC1 (stereo not given)	none (no result: WT yeast gro inh)
Fc1ccc(NC(=S)N2CCn3cccc3C2c2cccnc2)cc1 (stereo not given)	T cruzi repl 71
COc1ccc(OC)c(/C=N/NC(=O)CSc2cc(C)nc3c(OC)cccc23)c1	none
O=C(Nc1cc(Cl)ccc1-n1cncn1)C1CC1	none (no result: WT yeast gro inh)

Assay outcomes deposited in PubChem by several laboratories.
